Laboratory results published in ChEMBL document CHEMBL1153570, “Synthesis and antitubercular screening of imidazole derivatives” (2009).
In brackets after ≈: the same amount, converted by molar mass.

These compounds were tested on Mycobacterium tuberculosis (assay: Antimycobacterial activity against Mycobacterium tuberculosis H37Rv by agar microdilution assay). Details: not given.
Type: functional
Procedure, shortened: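 H37Rv from L–J medium suspended in 0.85% saline with 0.05% Tween-80. Twofold compound dilutions in OADC-supplemented 7H10 agar slants, preincubated 24 h at 37 °C, then streaked with 5 × 10⁴ bacilli per tube. Incubated at 37 °C and growth read after 30 days against drug-free controls. MIC taken as the concentration giving complete inhibition of colonies.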

`NNC(=O)c1ccncc1` [ISONIAZID] was tested. Which MIC did it give?
The MIC was 0.65 µg/mL (≈ 4.74 µM).

For `C=CCc1cnc(CCC)n1CCCn1ccnc1CCC`, which MIC is on record?
The MIC was 25 µg/mL (≈ 83.2 µM).

Which MIC does the source give for `CCOC(=O)CC(C1O[C@H]2OC(C)(C)O[C@H]2[C@@H]1OC)n1ccnc1` (stereo not given in full) here?
Its MIC is 25 µg/mL (≈ 73.4 µM).

With `CCCCNC(=O)Cn1ccnc1` as the compound, how does the MIC read?
Its MIC is over 12.5 µg/mL.

For `OCCn1ccnc1`, which MIC is on record?
The MIC was over 12.5 µg/mL.

`CCCCCCNC(=O)Cn1ccnc1` was tested. Which MIC did it give?
The MIC was over 12.5 µg/mL.

`c1ccc(Cn2cnc3ccccc32)cc1` was tested. Which MIC did it give?
Its MIC is over 12.5 µg/mL.

`c1cn(CCCCCn2ccnc2)cn1` was tested. Which MIC did it give?
Its MIC is over 12.5 µg/mL.

Which MIC does the source give for `c1cn(CCCn2ccnc2)cn1` here?
Its MIC is over 12.5 µg/mL.

For `CCCc1nccn1C(CC(=O)OCC)C1O[C@H]2OC(C)(C)O[C@H]2[C@@H]1OCc1ccccc1` (stereo not given in full), which MIC is on record?
The MIC was 50 µg/mL (≈ 109 µM).

With `CCOC(=O)CC(C1O[C@H]2OC(C)(C)O[C@H]2[C@@H]1OCc1ccccc1)n1ccnc1` (stereo not given in full) as the compound, how does the MIC read?
Its MIC is 50 µg/mL (≈ 120 µM).

How did the MIC turn out when `O=C(Cn1ccnc1)NCc1ccccc1` was run?
Its MIC is over 12.5 µg/mL.

Which MIC does the source give for `c1ccc(CNCCn2ccnc2)cc1` here?
Its MIC is 12.5 µg/mL (≈ 62.1 µM).

Which MIC does the source give for `Clc1ccc(Cn2cnc3ccccc32)cc1Cl` here?
The MIC was over 12.5 µg/mL.

For `CC[C@@H](CO)NCCN[C@@H](CC)CO` [ETHAMBUTOL], which MIC is on record?
The MIC was 1.5 µg/mL (≈ 7.34 µM).

How did the MIC turn out when `CCCCCCCNC(=O)Cn1ccnc1` was run?
The MIC was over 12.5 µg/mL.

`CCOC(=O)Cn1ccnc1` was tested. Which MIC did it give?
The MIC was over 6.25 µg/mL.

For `CCCc1nccn1C(CC(=O)OCC)C1O[C@H]2OC(C)(C)O[C@H]2[C@@H]1OC` (stereo not given in full), which MIC is on record?
The MIC was 25 µg/mL (≈ 65.4 µM).

For `CCOC(=O)CCn1ccnc1`, which MIC is on record?
The MIC was over 12.5 µg/mL.

These compounds were tested on Mycobacterium tuberculosis (assay: Antimycobacterial activity against Mycobacterium tuberculosis H37Ra after 5 days by microplate alamar blue assay). Details: 120 h.
Type: functional
Procedure, shortened: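 Log-phase M. tuberculosis H37Ra diluted to final OD550 0.05 in Sauton's medium. Compounds in DMSO, twofold dilutions from […]. Incubated at 37 °C/5% CO2 for 5 days, alamar blue added on day 5, incubated overnight. Fluorescence read-out.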

With `NNC(=O)c1ccncc1` [ISONIAZID] as the compound, how does the MIC read?
The MIC was 0.65 µg/mL (≈ 4.74 µM).

`C=CCc1cnc(CCC)n1CCCn1ccnc1CCC` was tested. Which MIC did it give?
The MIC was over 12.5 µg/mL.

`CCOC(=O)CC(C1O[C@H]2OC(C)(C)O[C@H]2[C@@H]1OC)n1ccnc1` (stereo not given in full) was tested. Which MIC did it give?
The MIC was 25 µg/mL (≈ 73.4 µM).

For `CCCCNC(=O)Cn1ccnc1`, which MIC is on record?
Its MIC is over 12.5 µg/mL.

Which MIC does the source give for `OCCn1ccnc1` here?
Its MIC is over 12.5 µg/mL.

`CCCCCCNC(=O)Cn1ccnc1` was tested. Which MIC did it give?
The MIC was 25 µg/mL (≈ 119 µM).

`c1ccc(Cn2cnc3ccccc32)cc1` was tested. Which MIC did it give?
The MIC was over 12.5 µg/mL.

`c1cn(CCCCCn2ccnc2)cn1` was tested. Which MIC did it give?
Its MIC is over 12.5 µg/mL.

`c1cn(CCCn2ccnc2)cn1` was tested. Which MIC did it give?
The MIC was over 12.5 µg/mL.

`CCCc1nccn1C(CC(=O)OCC)C1O[C@H]2OC(C)(C)O[C@H]2[C@@H]1OCc1ccccc1` (stereo not given in full) was tested. Which MIC did it give?
Its MIC is 50 µg/mL (≈ 109 µM).

How did the MIC turn out when `CCOC(=O)CC(C1O[C@H]2OC(C)(C)O[C@H]2[C@@H]1OCc1ccccc1)n1ccnc1` (stereo not given in full) was run?
Its MIC is 50 µg/mL (≈ 120 µM).

For `O=C(Cn1ccnc1)NCc1ccccc1`, which MIC is on record?
Its MIC is over 12.5 µg/mL.

`CCCc1nccn1CCCn1ccnc1CCC` was tested. Which MIC did it give?
The MIC was over 12.5 µg/mL.

With `c1ccc(CNCCn2ccnc2)cc1` as the compound, how does the MIC read?
Its MIC is 12.5 µg/mL (≈ 62.1 µM).

With `Clc1ccc(Cn2cnc3ccccc32)cc1Cl` as the compound, how does the MIC read?
The MIC was over 12.5 µg/mL.

Which MIC does the source give for `Clc1ccc(Cn2ccnc2)cc1Cl` here?
The MIC was over 12.5 µg/mL.

For `CC[C@@H](CO)NCCN[C@@H](CC)CO` [ETHAMBUTOL], which MIC is on record?
Its MIC is 1.5 µg/mL (≈ 7.34 µM).

With `CCCCCCCNC(=O)Cn1ccnc1` as the compound, how does the MIC read?
The MIC was over 12.5 µg/mL.

Which MIC does the source give for `CCOC(=O)Cn1ccnc1` here?
Its MIC is over 12.5 µg/mL.

With `CCCc1nccn1C(CC(=O)OCC)C1O[C@H]2OC(C)(C)O[C@H]2[C@@H]1OC` (stereo not given in full) as the compound, how does the MIC read?
Its MIC is 25 µg/mL (≈ 65.4 µM).

The compounds below were run on Mycobacterium tuberculosis (assay: Antitubercular activity against Mycobacterium tuberculosis H37Rv after 5 to 8 days by BACTEC radiometric assay). Details: not given.
Type: functional
Procedure, shortened: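 H37Rv from L–J slants homogenized with glass beads and adjusted to McFarland 1. Primary inoculum grown in BACTEC 12B vial to GI 500–700, then 0.1 ml added to 4 ml 12B broth containing compound. A 1:100-inoculum control vial was included. Incubated at 37 °C with daily GI readings; read one more day after the 1:100 control reached GI 30.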

With `CCCc1nccn1CCCn1ccnc1CCC` as the compound, how does the MIC read?
The MIC was 6.25 µg/mL (≈ 24 µM).
